From publication PMC3228909 (Journal of medicinal chemistry, 2011)
“And” between values parts separate entries of the source, which are not always exact repeats. Equal values may be shown once. Read-outs that look alike come from different tables or passages of the source.

Tests used:
[1] = molecular target: Aβ plaques in postmortem AD brain homogenates (Homo sapiens, UniProt P05067); format: binding
[2] = normal mice, iv, cited from earlier work
[3] = molecular target: Aβ plaques in postmortem human brain sections (Homo sapiens, UniProt P05067); test: In vitro autoradiography of postmortem human brain sections; format: binding
Method in brief: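 Frozen postmortem brains (confirmed CAA, AD, control) cut at 20 µm. Sections incubated 1 h with the 18F-labelled test compound in 40% ethanol. Washes: saturated Li2CO3 in 40% ethanol (2 min, twice), then 40% ethanol (2 min, once), then a 30 s water rinse. Dried sections exposed to film for 12–18 h; developed images digitized.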

[4] = molecular target: Aβ plaques in CAA brain sections (Homo sapiens, UniProt P05067); test: Thioflavin S fluorescent staining of neighboring CAA occipital brain sections
Method in brief: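 Brain sections fixed in 10% neutral buffered formalin for 1 hr. Autofluorescence quenched with 0.05% KMnO4, then bleached in 0.2% K2S2O5/0.2% oxalic acid. Stained 3–5 min with 0.025% thioflavin S in 40% ethanol, differentiated in 50% ethanol. Imaged by fluorescence microscopy with a CCD digital camera.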

Chain of Aβ plaques in postmortem human brain sections (P05067 672-711 limits assumed): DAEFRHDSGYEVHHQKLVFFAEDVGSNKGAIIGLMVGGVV
Chain of Aβ plaques in postmortem AD brain homogenates (P05067 672-711 limits assumed): as above
Chain of Aβ plaques in CAA brain sections (P05067 672-711 limits assumed): as above

CNc1ccc(/C=C/c2ccc(OCCOCCOCCOCCOCCOCC(COCCOCCOCCOCCOCCOc3ccc(/C=C/c4ccc(NC)cc4)cn3)OCCF)nc2)cc1 [Compound 8b]
Ki [1]: 3.24 nM

CNc1ccc(/C=C/c2ccc(OCCOCCOCCOCCOCCOCCOCC(COCCOCCOCCOCCOCCOCCOc3ccc(/C=C/c4ccc(NC)cc4)cn3)OCCF)nc2)cc1 [Compound 8c]
Ki [1]: 7.71 nM

CNc1ccc(/C=C/c2ccc(OCCOCCOCC[18F])nc2)cc1 [[^18F]5, [^18F]florbetapir f 18]
Biodistribution, Blood ([2]; 2 min post injection): 3.14 ± 0.69 % dose/gram
Biodistribution, Bone ([2]; 2 min post injection): 1.43 ± 0.09 % dose/gram
Biodistribution, Brain (brain uptake) ([2]; 2 min post injection): 7.8 % dose/gram and 7.77 ± 1.70 % dose/gram
Biodistribution, Kidney ([2]; 2 min post injection): 10.9 ± 2.63 % dose/gram
Biodistribution, Liver ([2]; 2 min post injection): 21.5 ± 1.07 % dose/gram
Biodistribution, Muscle ([2]; 2 min post injection): 1.06 ± 0.39 % dose/gram
Biodistribution, Blood ([2]; 30 min post injection): 2.80 ± 0.44 % dose/gram
Biodistribution, Bone ([2]; 30 min post injection): 1.22 ± 0.17 % dose/gram
Biodistribution, Brain ([2]; 30 min post injection): 1.59 ± 0.22 % dose/gram
Biodistribution, Kidney ([2]; 30 min post injection): 6.31 ± 0.58 % dose/gram
Biodistribution, Liver ([2]; 30 min post injection): 12.9 ± 0.72 % dose/gram
Biodistribution, Muscle ([2]; 30 min post injection): 1.78 ± 0.34 % dose/gram
Autoradiographic labeling of brain sections ([3]; AD brain sections): labeled intensely
Autoradiographic labeling of brain sections ([3]; healthy control (HC) brain sections): very low labeling

thioflavin S
Fluorescent staining of brain sections compared with [18F]8a autoradiography [4]: same labeling of the major blood vessels
